Tested on: RAW264.7
Assay: Inhibition of LPS-induced nitric oxide production in mouse RAW264.7 cells pretreated for 1 hr followed by LPS-stimulation and measured after 24 hrs by Griess assay
Assay type: functional, cell-based
In short: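 RAW 264.7 macrophages seeded at 0.9 × 10^5 cells/mL and grown 24 h; pretreated with compound 1 h, then stimulated with LPS (1 μg/mL) for 24 h. Accumulated nitrite in medium measured with Griess reagent as NO indicator. IC50 = concentration giving 50% decrease in NO production; means of three independent experiments. NIL (10 μM) as positive control; MTT viability assay run in parallel.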

Compound | IC50 [nM]
COc1cc(O)cc2occ(-c3ccc(O)cc3)c(=O)c12 | > 1000
O=c1c2c(O)cc(O)cc2oc2oc3cc(O)ccc3c12 | > 1000
COc1cc(O[C@@H]2O[C@H](CO)[C@@H](O)[C@H](O)[C@H]2O)cc2occ(-c3ccc(O[C@@H]4O[C@H](CO)[C@@H](O)[C@H](O)[C@H]4O)cc3O)c(=O)c12 | 420
COc1cc(O[C@@H]2O[C@H](CO)[C@@H](O)[C@H](O)[C@H]2O)cc2occ(-c3ccc(O)cc3)c(=O)c12 | > 1000
O=c1c(-c2ccc(O[C@@H]3O[C@H](CO)[C@@H](O)[C@H](O)[C@H]3O)cc2O)coc2cc(O)cc(O)c12 | > 1000
O=c1c(-c2ccc(O)cc2O)coc2cc(O[C@@H]3O[C@H](CO[C@@H]4O[C@H](CO)[C@@H](O)[C@H](O)[C@H]4O)[C@@H](O)[C@H](O)[C@H]3O)cc(O)c12 | 600
O=c1c(-c2ccc(O)cc2)coc2cc(O[C@@H]3O[C@H](CO[C@@H]4O[C@H](CO)[C@@H](O)[C@H](O)[C@H]4O)[C@@H](O)[C@H](O)[C@H]3O)cc(O)c12 | > 1000
COc1cc(-c2coc3cc(O)cc(OC)c3c2=O)ccc1O | > 1000
COc1cc(O)cc2c1C(=O)[C@]1(O)c3ccc(O)cc3O[C@@H]1O2 | 380
O=c1c(-c2ccc(O[C@@H]3O[C@H](CO)[C@@H](O)[C@H](O)[C@H]3O)cc2O)coc2cc(O[C@@H]3O[C@H](CO)[C@@H](O)[C@H](O)[C@H]3O)cc(O)c12 | 710
O=c1c(-c2ccc(O)cc2)coc2cc(O[C@@H]3O[C@H](CO[C@@H]4O[C@H](CO[C@@H]5O[C@H](CO)[C@@H](O)[C@H](O)[C@H]5O)[C@@H](O)[C@H](O)[C@H]4O)[C@@H](O)[C@H](O)[C@H]3O)cc(O)c12 | > 1000
COc1cc(-c2coc3cc(O[C@@H]4O[C@H](CO)[C@@H](O)[C@H](O)[C@H]4O)cc(OC)c3c2=O)ccc1O | > 1000
COc1cc(O)cc2occ(-c3ccc(O)cc3O)c(=O)c12 | 600
COc1cc(O)cc2occ(-c3ccc(O[C@@H]4O[C@H](CO)[C@@H](O)[C@H](O)[C@H]4O)cc3O)c(=O)c12 | 470
COc1cc(O[C@@H]2O[C@H](CO)[C@@H](O)[C@H](O)[C@H]2O)cc2occ(-c3ccc(O)cc3O)c(=O)c12 | > 1000
O=c1c(-c2ccc(O)cc2O)coc2cc(O[C@@H]3O[C@H](CO)[C@@H](O)[C@H](O)[C@H]3O)cc(O)c12 | > 1000
O=c1c(-c2ccc(O)cc2O)coc2cc(O)cc(O)c12 | > 1000
NC(=O)NC1NC(=O)NC1=O (stereo unspecified) [ALLANTOIN] | 500
O=c1c(-c2ccc(O)cc2)coc2cc(O)cc(O)c12 [GENISTEIN] | > 1000
O=c1c(-c2ccc(O)cc2)coc2cc(O[C@@H]3O[C@H](CO)[C@@H](O)[C@H](O)[C@H]3O)cc(O)c12 [GENISTIN] | > 1000
CC(=N)NCCCC[C@H](N)C(=O)O [L-NIL] | 1550
